Measured values: ChEMBL document CHEMBL3785023, “Development and Pharmacological Characterization of Selective Blockers of 2-Arachidonoyl Glycerol Degradation with Efficacy in Rodent Models of Multiple Sclerosis and Pain” (J Med Chem, 2016)
The source made the active and inactive calls. The rule behind the calls is not given here.

Tests used:
[1] = test system: Heart; assay: Cardiotoxicity in Langendorff-perfused Sprague-Dawley rat heart assessed as time duration of action potential at 0.01 uM by ECG analysis (reference value: 75.65 +/- 0.87 milliseconds); format: toxicity, tissue-based
[2] = test system: Heart; assay: Cardiotoxicity in Langendorff-perfused Sprague-Dawley rat heart assessed as heart rate at 0.001 uM by ECG analysis (reference value: 252.78 +/- 9.28 bpm); format: toxicity, tissue-based
[3] = target: T1, Monoglyceride lipase (Homo sapiens, UniProt Q99685); assay: Inhibition of recombinant C-terminal His6-tagged human MAGL expressed in Escherichia coli using 2-arachidonoyl-[3H]-glycerol as substrate preincubated for 10 mins followed by substrate addition measured after 20 mins by scintillation counting method
T1 sequence (Q99685 whole entry): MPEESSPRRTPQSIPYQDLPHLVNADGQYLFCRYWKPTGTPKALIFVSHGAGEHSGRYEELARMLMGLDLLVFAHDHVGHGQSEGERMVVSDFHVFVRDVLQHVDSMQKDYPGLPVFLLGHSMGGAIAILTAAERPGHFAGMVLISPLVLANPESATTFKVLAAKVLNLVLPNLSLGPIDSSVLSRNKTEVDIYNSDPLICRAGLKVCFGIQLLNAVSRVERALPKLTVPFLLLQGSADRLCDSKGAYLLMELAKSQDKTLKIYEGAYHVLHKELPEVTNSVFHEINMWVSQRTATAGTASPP
In short: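 Human recombinant MGL (10,000xg cytosolic fraction, 0.05 µg/sample) is pre-incubated with compound for 10 min. It is then incubated 20 min at 37 °C in 50 mM Tris-HCl pH 7.0 with 2-arachidonoyl-[3H]-glycerol diluted with unlabelled 2-AG. The mix is extracted with 2 vol CHCl3/MeOH 1:1, and [3H]-glycerol in the aqueous phase is counted by scintillation. Values are means of three experiments.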

[4] = test system: Heart; assay: Cardiotoxicity in Langendorff-perfused Sprague-Dawley rat heart assessed as corrected time duration of action potential at 0.1 uM by ECG analysis (reference value: 155.26 +/- 2.96 milliseconds); format: toxicity, tissue-based
[5] = Apparent permeability from luminal to abluminal side in human endothelial cells cocultured with pericytes at 100 uM after 20 to 60 mins by LC-UV analysis; format: ADME, cell-based, Endothelial cell
In short: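 Human BBB model: endothelial cells derived from hematopoietic stem cells, cocultured 6 days with pericytes. Compound (100 µM in Ringer + Hepes) added luminally together with Lucifer yellow as an integrity marker. Incubated 20, 40 and 60 min at 37 °C; abluminal compound measured by LC-UV. Papp = J/(A·C0).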

[6] = test system: Heart; assay: Cardiotoxicity in Langendorff-perfused Sprague-Dawley rat heart assessed as corrected time duration of action potential at 0.001 uM by ECG analysis (reference value: 155.26 +/- 2.96 milliseconds); format: toxicity, tissue-based
[7] = test system: Mus musculus; assay: In vivo inhibition of MAGL in CD-1 mouse assessed as 2-AG level in spinal cord at 0.3 mg/kg, ip coadministered with formalin by LC-MS analysis (reference value: 3.8 +/- 0.4 pmol/g); format: functional
[8] = test system: Heart; assay: Cardiotoxicity in Langendorff-perfused Sprague-Dawley rat heart assessed as intraventricular conduction time at 0.001 uM by ECG analysis (reference value: 14.26 +/- 0.71 milliseconds); format: toxicity, tissue-based, Cardiac ventricle
[9] = test system: Heart; assay: Cardiotoxicity in Langendorff-perfused Sprague-Dawley rat heart assessed as atrioventricular conduction time at 0.001 uM by ECG analysis (reference value: 45.62 +/- 4.49 milliseconds); format: toxicity, tissue-based
[10] = test system: Heart; assay: Cardiotoxicity in Langendorff-perfused Sprague-Dawley rat heart assessed as time duration of action potential at 1 uM by ECG analysis (reference value: 75.65 +/- 0.87 milliseconds); format: toxicity, tissue-based
[11] = test system: Heart; assay: Cardiotoxicity in Langendorff-perfused Sprague-Dawley rat heart assessed as time duration of cardiac cycle length at 0.001 uM by ECG analysis (reference value: 238.38 +/- 9.23 milliseconds); format: toxicity, tissue-based
[12] = test system: Heart; assay: Cardiotoxicity in Langendorff-perfused Sprague-Dawley rat heart assessed as intraventricular conduction time at 1 uM by ECG analysis (reference value: 14.26 +/- 0.71 milliseconds); format: toxicity, tissue-based, Cardiac ventricle
[13] = test system: Salmonella typhimurium; assay: Mutagenicity in Salmonella typhimurium TA100 assessed as increase in number of colonies at 1 uM by Ames test; format: toxicity, organism-based; conditions: salmonella enterica subsp. enterica serovar typhimurium
[14] = test system: Mus musculus; assay: Inhibition of demyelination in experimental autoimmune encephalomyelitis C57BL/6J mouse spinal cord at 3 mg/kg, ip administered post CB2 antagonist/inverse agonist AM630 addition by luxol fast blue staining based microscopic analysis; format: functional, organism-based
In short: (§1)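 EAE induced in female C57BL/6J mice with MOG35-55, then 3 mg/kg i.p. daily. AM251 or AM630 (1 mg/kg), where used, given 10 min before each dose. Spinal cord white matter stained with Luxol Fast Blue and demyelinated areas assessed by microscopy.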

[15] = target: Acyl-protein thioesterase 1/2 (Rattus norvegicus) (UniProt P70470+Q9QYL8); assay: Inhibition of LYPLA1/2 in rat brain membranes at 500 to 1000 nM preincubated for 20 mins followed by fluorophosphonate-rhodamine addition measured after 30 mins by competitive affinity based proteomic profiling assay; format: cell membranes; conditions: Membrane
Chain of Acyl-protein thioesterase 1/2 (Rattus norvegicus) (P70470 whole entry, looked up): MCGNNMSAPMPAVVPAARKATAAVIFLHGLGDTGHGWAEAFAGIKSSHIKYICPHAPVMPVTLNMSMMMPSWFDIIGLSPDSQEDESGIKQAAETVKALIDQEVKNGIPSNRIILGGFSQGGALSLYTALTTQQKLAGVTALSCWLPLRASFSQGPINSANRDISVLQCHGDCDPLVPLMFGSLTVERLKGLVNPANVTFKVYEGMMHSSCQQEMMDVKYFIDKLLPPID
Chain of Acyl-protein thioesterase 1/2 (Rattus norvegicus) (Q9QYL8 whole entry, looked up): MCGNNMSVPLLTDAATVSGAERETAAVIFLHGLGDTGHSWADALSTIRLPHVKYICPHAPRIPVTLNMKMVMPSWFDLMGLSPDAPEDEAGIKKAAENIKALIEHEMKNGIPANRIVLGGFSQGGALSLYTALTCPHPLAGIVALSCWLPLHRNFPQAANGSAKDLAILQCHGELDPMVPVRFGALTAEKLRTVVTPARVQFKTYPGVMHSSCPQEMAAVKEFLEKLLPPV
In short: (§2)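 Rat brain membranes (1 mg/mL) preincubated with 1–1000 nM inhibitor or DMSO for 20 min at 37 °C. FP-rhodamine then added and incubated a further 30 min at 37 °C. Samples run on SDS-PAGE and serine hydrolase bands quantified by in-gel fluorescence.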

[16] = test system: Mus musculus; assay: Antinociceptive activity in CD-1 mouse assessed as inhibition of formalin-induced early phase pain response at 0.1 to 0.3 mg/kg, ip dosed 10 mins before formalin injection measured every 5 mins for 60 mins in presence of CB1 antagonist/inverse agonist AM251; format: functional, organism-based
In short: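 Male CD-1 mice, n = 6 per group, injected with formalin (1.25% in saline, 30 μL) into the dorsal hind paw. Inhibitor (0.1 or 0.3 mg/kg i.p. in 0.5% DMSO/saline) given 10 min before formalin. Where used, AM251 or AM630 (1 mg/kg i.p.) given 10 min before the inhibitor. Time spent lifting, licking, shaking or flinching the injected paw recorded every 5 min over 60 min.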

[17] = target: T2, Monoacylglycerol lipase ABHD6 (Rattus norvegicus) (UniProt Q5XI64); assay: Inhibition of ABHD6 in rat brain membranes up to 500 nM preincubated for 20 mins followed by fluorophosphonate-rhodamine addition measured after 30 mins by competitive affinity based proteomic profiling assay; format: cell membranes; conditions: Membrane; in short: as §2
T2 sequence (whole entry): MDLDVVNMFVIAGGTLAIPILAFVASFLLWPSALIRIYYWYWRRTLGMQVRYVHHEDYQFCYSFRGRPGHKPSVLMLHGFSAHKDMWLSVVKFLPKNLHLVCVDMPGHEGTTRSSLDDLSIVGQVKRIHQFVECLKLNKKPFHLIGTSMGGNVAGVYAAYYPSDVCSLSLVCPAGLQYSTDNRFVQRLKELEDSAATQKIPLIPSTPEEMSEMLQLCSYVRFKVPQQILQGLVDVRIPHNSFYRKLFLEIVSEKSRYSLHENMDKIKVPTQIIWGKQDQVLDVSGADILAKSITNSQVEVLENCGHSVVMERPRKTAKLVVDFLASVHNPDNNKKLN

[18] = test system: Mus musculus; assay: Inhibition of demyelination in experimental autoimmune encephalomyelitis C57BL/6J mouse spinal cord at 3 mg/kg, ip administered post CB1 antagonist/inverse agonist AM251 addition by luxol fast blue staining based microscopic analysis; format: functional, organism-based; in short: as §1

SMILES | Time [1] | Activity [2] | IC50 [3] | Time [4] | Papp at 100 µM [5] | Time [6] | Activity [7] | Time [8] | Time [9] | Time [10] | Time [11] | Time [12] | Activity [13] | inhibition [14] | inhibition [15] | inhibition [16] | inhibition [17] | inhibition [18]
O=C1[C@H](c2ccc(F)cc2)[C@@H](c2ccc3c(c2)OCO3)N1C1CCN(C(=O)n2cncn2)CC1 (racemic) [listing 1 of 2 here] | 76.17 ms | 254.38 bpm | 0.196 µM | 154.6 ms | 470 nm/s | 157.13 ms | 6.6 pmol/g | 14.02 ms | 46.03 ms | 76.02 ms | 236.93 ms | 13.75 ms | Non-toxic | – | – | – | – | –
O=C1[C@H](c2ccc(F)cc2)[C@@H](c2ccc3c(c2)OCO3)N1C1CCN(C(=O)n2cncn2)CC1 (racemic) [listing 2 of 2 here] | – | – | – | – | – | – | – | – | – | – | – | – | – | inactive | Active | inactive | inactive | inactive
